Measurements taken from ChEMBL document CHEMBL1123708, “Resolved cis- and trans-2-amino-5-methoxy-1-methyltetralins: central dopamine receptor agonists and antagonists” (1987).
Active and inactive are the calls of the source. No cut-off for these calls is given here.

Experiments:
[1] = tested on: Rattus norvegicus; assay: In vivo DOPA accumulation in reserpine pretreated rat limbic system after 1.4 umol/kg ip; I denotes inactive; type: functional, organism-based
[2] = tested on: Rattus norvegicus; assay: Locomotory activity was determined in non pretreated rats at a dose of 2.7 umol/kg by intraperitoneal administration
[3] = tested on: Rattus norvegicus; assay: In vivo DOPA accumulation in non pre-treated rat striatal system following s.c. administration.; type: functional; settings: sc
In short: (§1)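 Rats without pretreatment received test drug sc 65 min and NSD 1015 (100 mg/kg ip) 30 min before death, with saline controls. DOPA was measured in limbic or striatal tissue. Dose for half-maximal change was estimated from 4-5-dose curves (n = 3-5), maximal level as % of control.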

[4] = tested on: Rattus norvegicus; assay: Change in rectal temperature induced by DiPr-5,6-ADTN at a dose of 2.7 umol/kg of compound by subcutaneous administration; type: functional
In short: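 Rats received DiPr-5,6-ADTN at 0.25 μmol/kg sc, then the test compound sc (tested range 2.7–204 μmol/kg) 60 min later. Rectal temperature change was measured between 60 and 100 min after DiPr-5,6-ADTN. Values are mean ± SEM, n = 4, compared with DiPr-5,6-ADTN-only controls by Student's t test.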

[5] = tested on: Rattus norvegicus; assay: In vivo DOPA accumulation in non pre-treated rat limbic system following s.c. administration.; type: functional; settings: sc; in short: as §1
[6] = tested on: Rattus norvegicus; assay: In vivo DOPA accumulation in reserpine pretreated rat striatum system after 1.4 umol/kg ip; I denotes inactive; type: functional, organism-based
[7] = target: T1, Dopamine receptor (Rattus norvegicus) (UniProt P25115+P19020+P30729+P18901+P61169); settings: 204 uM
[8] = tested on: Rattus norvegicus; assay: Locomotory activity was determined in non pretreated rats at a dose of 3.2 umol/kg by subcutaneous administration; type: functional
In short: (§2)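 Untreated rats received test drug sc 5 min before a 30-min session in photocell motility meters, with accumulated counts recorded. Activity is expressed as percent of saline controls, mean ± SEM, n = 3-5. Gross behaviour was observed through a semitransparent mirror. Differences from saline controls were assessed by Student's t test.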

[9] = target: T1, Dopamine receptor (Rattus norvegicus); assay: Ability to displace the Dopamine receptor agonist DiPr-5,6-ADTN from rat striatal binding sites in vivo at a dose of 52 uM/kg by subcutaneous administration; type: organism-based
[10] = tested on: Rattus norvegicus; assay: Change in rectal temperature induced by DiPr-5,6-ADTN at a dose of 3.2 umol/kg of compound by subcutaneous administration; type: functional
In short: (§3)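 Rats received DiPr-5,6-ADTN (0.25 μmol/kg sc) 100 min and test compound sc 40 min before death. Rectal temperature change (°C) was recorded between 60 and 100 min after DiPr-5,6-ADTN. Values are mean ± SEM, n = 4, with Student's t test vs DiPr-5,6-ADTN alone.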

[11] = tested on: Rattus norvegicus; assay: Induced locomotor stimulation was determined in non pretreated rats at a dose of 52 uM/kg by subcutaneous administration; type: functional; in short: as §2
[12] = tested on: Rattus norvegicus; assay: Induced locomotor stimulation in non pre-treated rats by 13 umol/kg s.c. administration.; type: functional
[13] = tested on: Rattus norvegicus; assay: Change in rectal temperature induced by DiPr-5,6-ADTN at a dose of 52 umol/kg of compound by subcutaneous administration; type: functional; in short: as §3
[14] = tested on: Rattus norvegicus; assay: Induced locomotor stimulation was determined in non pretreated rats at a dose of 204 umol/kg by subcutaneous administration; type: functional
[15] = tested on: Rattus norvegicus; assay: In vivo DOPA accumulation in reserpine pretreated rat striatum system by subcutaneous administration; I denotes inactive; type: functional, organism-based
In short: (§4)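 Rats received reserpine (5 mg/kg sc) 18 h, test drug sc 60 min and NSD 1015 (100 mg/kg ip) 30 min before death, with saline controls. Limbic or striatal DOPA was measured. Dose for half-maximal decrease was estimated from 4-7-dose curves (n = 3-5), minimal level as % of control.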

[16] = target: T1, Dopamine receptor (Rattus norvegicus); assay: In vivo displacement of DiPr-5,6-ADTN from Dopamine receptors in rat striatum; type: organism-based
[17] = tested on: Rattus norvegicus; assay: Induced locomotor stimulation in non pre-treated rats by 52 umol/kg s.c. administration.; type: functional
[18] = target: T1, Dopamine receptor (Rattus norvegicus); settings: 13 uM
[19] = tested on: Rattus norvegicus; assay: Change in rectal temperature induced by DiPr-5,6-ADTN at a dose of 204 umol/kg of compound by subcutaneous administration; type: functional; in short: as §3
[20] = tested on: Rattus norvegicus; assay: Locomotory activity was determined in reserpine pretreated rats at a dose of 52 umol/kg by subcutaneous administration. Value is the accumulation counts/30 min; type: functional
In short: (§5)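 Rats were given reserpine 5 mg/kg sc 18 h beforehand, then test drug sc immediately before the activity session. Motor activity was recorded by photocells in motility meters as accumulated counts over 30 min, mean ± SEM, n = 3-4. Gross behaviour was watched for signs of stimulation. Reserpine-only controls were included.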

[21] = tested on: Rattus norvegicus; assay: Change in rectal temperature induced by DiPr-5,6-ADTN at a dose of 13 umol/kg of compound by subcutaneous administration; type: functional; in short: as §3
[22] = tested on: Rattus norvegicus; assay: ((+)-UH-232) induced locomotor stimulation was determined in non pretreated rats at a dose of 3.2 umol/kg by subcutaneous administration; type: functional
[23] = tested on: Rattus norvegicus; assay: In vivo DOPA accumulation in reserpine pretreated rat limbic system by subcutaneous administration; I denotes inactive; type: functional, organism-based; in short: as §4
[24] = tested on: Rattus norvegicus; assay: In vivo DOPA accumulation in reserpine pretreated rat limbic system by subcutaneous administration; type: functional; settings: sc; in short: as §4
[25] = tested on: Rattus norvegicus; assay: In vivo DOPA accumulation in reserpine pretreated rat striatum system by subcutaneous administration; type: functional; settings: sc; in short: as §4
[26] = tested on: Rattus norvegicus; assay: Locomotory activity was determined in reserpine pretreated rats at a dose of 125 umol/kg by subcutaneous administration. Value is the accumulation counts/30 min; type: functional; in short: as §5
[27] = tested on: Rattus norvegicus; assay: Locomotory activity was determined in non pretreated rats at a dose of 3.2 umol/kg by subcutaneous administration; I denotes inactive; type: functional, organism-based; in short: as §2
[28] = target: T1, Dopamine receptor (Rattus norvegicus); settings: 45 uM
[29] = tested on: Rattus norvegicus; assay: Locomotory activity was determined in reserpine pretreated rats at a dose of 204 umol/kg by subcutaneous administration. Value is the accumulation counts/30 min; type: functional; in short: as §5
[30] = tested on: Rattus norvegicus; assay: In vivo DOPA accumulation in non pretreated rat striatum system by subcutaneous administration; I denotes inactive; type: functional, organism-based; in short: as §1
[31] = tested on: Rattus norvegicus; assay: In vivo DOPA accumulation in non pretreated rat limbic system by subcutaneous administration; I denotes inactive; type: functional, organism-based; in short: as §1
[32] = tested on: Rattus norvegicus; assay: Locomotory activity was determined in non pretreated rats at a dose of 52 umol/kg by subcutaneous administration; I denotes inactive; type: functional; in short: as §2
[33] = tested on: Rattus norvegicus; assay: Change in rectal temperature induced by DiPr-5,6-ADTN at a dose of 22 umol/kg of compound by subcutaneous administration; type: functional; in short: as §3
[34] = tested on: Rattus norvegicus; assay: Change in rectal temperature induced by DiPr-5,6-ADTN at a dose of 45 umol/kg of compound by subcutaneous administration; type: functional; in short: as §3
[35] = target: T1, Dopamine receptor (Rattus norvegicus); settings: 22 uM
[36] = target: T1, Dopamine receptor (Rattus norvegicus); assay: Ability to displace the Dopamine receptor agonist DiPr-5,6-ADTN from rat striatal binding sites in vivo at a dose of 13 uM/kg by subcutaneous administration; type: organism-based
[37] = tested on: Rattus norvegicus; assay: In vivo DOPA accumulation in reserpine pretreated rat limbic system by subcutaneous administration.; type: functional; settings: sc; in short: as §4
[38] = tested on: Rattus norvegicus; assay: In vivo DOPA accumulation in reserpine pretreated rat striatum system by subcutaneous administration.; type: functional; settings: sc; in short: as §4
[39] = tested on: Rattus norvegicus; assay: Locomotory activity was determined in non pretreated rats at a dose of 52 umol/kg by subcutaneous administration.; type: functional; in short: as §2

Compound: O=C(CCCN1CCC(O)(c2ccc(Cl)cc2)CC1)c1ccc(F)cc1 [HALOPERIDOL]
- ED50 [1]: inactive
- Activity [2]: 3%
- ED50 [3]: 0.19 µmol/kg
- Body temp change [4]: 1.34 °C
- ED50 [5]: 0.19 µmol/kg
- ED50 [6]: inactive

Compound: CCCN(CCC)[C@@H]1CCc2c(OC)cccc2[C@@H]1C
- Binding [7]: 31%
- Activity [8]: 152%
- Binding [9]: 34%
- Body temp change [10]: -0.03 °C
- ED50 [3]: 9.6 µmol/kg
- Activity [11]: 24%
- Activity [12]: 78%
- Body temp change [13]: 0.45 °C
- Activity [14]: 22%
- ED50 [15]: inactive
- Binding [16]: 83%
- Activity [17]: 70%
- ED50 [5]: 12.8 µmol/kg
- Binding [18]: 61%
- Body temp change [19]: 0.45 °C
- Activity [20]: 4 counts/30 min
- Body temp change [21]: 1.4 °C
- Activity [22]: 105%
- ED50 [23]: inactive

Compound: CCCN[C@H]1CCc2c(O)cccc2[C@H]1C
- Binding [9]: 66%
- Activity [11]: 80%
- ED50 [24]: 4 µmol/kg
- Body temp change [13]: -0.45 °C
- ED50 [25]: 5 µmol/kg
- Activity [26]: 26%

Compound: CCCN(CCC)[C@H]1CCc2c(OC)cccc2[C@H]1C
- Activity [27]: inactive
- Binding [28]: 94%
- Activity [29]: 8 counts/30 min
- ED50 [24]: 5.5 µmol/kg
- ED50 [30]: inactive
- ED50 [31]: inactive
- Activity [32]: inactive
- Body temp change [33]: 0.12 °C
- ED50 [25]: 5.8 µmol/kg
- Body temp change [34]: 0.5 °C
- Binding [35]: 106%

Compound: CCCN(CCC)[C@H]1CCc2c(O)cccc2[C@@H]1C
- Activity [8]: 79%
- Binding [36]: 91%
- ED50 [37]: 7.3 µmol/kg
- Activity [12]: 92%
- ED50 [38]: 7.9 µmol/kg
- Activity [20]: 19 counts/30 min
- Body temp change [21]: -0.83 °C
- Activity [39]: 74%
